Measured values: ChEMBL document CHEMBL3272145, “Synthesis and some pharmacological properties of the 23-peptide 15-lysine-secretin-(5--27). Special role of the residue in position 15 in biological activity of the vasoactive intestinal polypeptide” (1978)
Activity calls are given as the source filed them. No cut-off for these calls is given here.

Experiments:
[1] = Vasolrelaxant activity in rat gastric fundus; type: functional, tissue-based; conditions: Stomach
[2] = Vasolrelaxant activity in guinea pig lung; type: functional; conditions: Cavia porcellus
Cavia porcellus [3] = species on record: Cavia porcellus; experiment: Vasolrelaxant activity in guinea pig trachea; type: functional, tissue-based
Cavia porcellus [4] = species on record: Cavia porcellus; experiment: Apparent binding affinity to VIP receptor in guinea pig acinar cells assessed as inhibition of VIP-induced cAMP accumulation measured as concentration required to occupy 50% of receptor; type: cell-based
Outline: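 Dispersed acinar cells from guinea pig pancreas. Apparent affinity for the VIP-preferring receptor was calculated from the fragment's ability to inhibit the cAMP increase caused by 10^-9 M VIP. Values are means (±1 SD) from three separate experiments.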

Cavia porcellus [5] = species on record: Cavia porcellus; experiment: Apparent binding affinity to secretin receptor in guinea pig acinar cells assessed as inhibition of secretin-induced cAMP accumulation measured as concentration required to occupy 50% of receptor; type: cell-based
Outline: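 Dispersed acinar cells from guinea pig pancreas. Apparent affinity for the secretin-preferring receptor was calculated from the fragment's ability to inhibit the cAMP increase caused by 10^-9 M secretin. Values are means (±1 SD) from three separate experiments.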

Rattus norvegicus [6] = species on record: Rattus norvegicus; experiment: Effect on exocrine pancreatic secretion in rat; type: functional, organism-based
Rattus norvegicus [7] = experiment: Induction of pancreatic secretory flow in iv dosed rat measured per 10 mins per gram wet weight of pancreas relative to secretin; type: functional
Rattus norvegicus [8] = experiment: Induction of pancreatic secretory flow in iv dosed rat measured per 10 mins per gram wet weight of pancreas; type: functional

Compound | Activity [1] | Activity [2] | Activity (Cavia porcellus [3]) | Activity (Cavia porcellus [4]) | Activity (Cavia porcellus [5]) | Activity (Rattus norvegicus [6]) | Emax (Rattus norvegicus [7]) | Activity (Rattus norvegicus [8])
CC[C@H](C)[C@H](NC(=O)[C@H](CO)NC(=O)[C@H](CC(N)=O)NC(=O)[C@H](CC(C)C)NC(=O)[C@H](Cc1ccc(O)cc1)NC(=O)[C@H](CCCCN)NC(=O)[C@H](CCCCN)NC(=O)[C@@H](NC(=O)[C@H](C)NC(=O)[C@H](CCSC)NC(=O)[C@H](CCC(N)=O)NC(=O)[C@H](CCCCN)NC(=O)[C@H](CCCN=C(N)N)NC(=O)[C@H](CC(C)C)NC(=O)[C@H](CCCN=C(N)N)NC(=O)[C@@H](NC(=O)[C@H](Cc1ccc(O)cc1)NC(=O)[C@H](CC(N)=O)NC(=O)[C@H](CC(=O)O)NC(=O)[C@@H](NC(=O)[C@H](Cc1ccccc1)NC(=O)[C@@H](NC(=O)[C@H](C)NC(=O)[C@H](CC(=O)O)NC(=O)[C@H](CO)NC(=O)[C@@H](N)Cc1c[nH]cn1)C(C)C)[C@@H](C)O)[C@@H](C)O)C(C)C)C(=O)N[C@@H](CC(C)C)C(=O)N[C@@H](CC(N)=O)C(N)=O | Active | Active | Active |  |  |  |  | 
H-TFTSELSRLRDSARLQRLLQGLV-NH2 | Active | Active | Active | 46 ×10⁻⁷ M | 2.3 ×10⁻⁷ M |  |  | 
H-TFTSELSRLRKSARLQRLLQGLV-NH2 | Active | Active | Active | 10 ×10⁻⁷ M | 12 ×10⁻⁷ M | inactive | 20% | 12.9 µL
H-TFTSELSRLRNSARLQRLLQGLV-NH2 |  |  |  | 8 ×10⁻⁷ M | 1.9 ×10⁻⁷ M | inactive |  | Active
SECRETIN |  |  |  |  |  |  |  | Active
